Data published in ChEMBL document CHEMBL4414566, “Cytotoxicity and Anti-inflammatory Properties of Apigenin-Derived Isolaxifolin” (J Nat Prod, 2019).
Activity calls are given as the source filed them. No cut-off for these calls is given here.

What was measured:
MDA-MB-231 [1] = experiment: Induction of mitochondrial membrane potential loss in human MDA-MB-231 cells cell population with mitochondrial membrane potential collapse by measuring green fluorescence at 8.6 uM incubated for 48 hrs by JC1 staining based flow cytometric analysis (reference value: 7.96%); type: functional
How it was run: (§1)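 MDA-MB-231 cells in DMEM/10% FBS exposed 48 h to 0, 8.6, 12.4 or 17.3 μM. Harvested cells stained with JC-1 for 15 min in the dark, then analysed by flow cytometry. Excitation 488 nm; green emission read at 525 nm, red at 590 nm. Output given as percent green-to-red fluorescence intensity ratio. Triplicate, mean ± SD.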

MDA-MB-231 [2] = experiment: Induction of cell cycle arrest in human MDA-MB-231 cells assessed as accumulation of cells at G2/M phase at 12.4 uM incubated for 48 hrs by PI/RNase staining based flow cytometric analysis (reference value: 10.4%); type: functional
How it was run: (§2)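 Cell-cycle analysis: MDA-MB-231 cells were preincubated 24 h, then treated with 8.6, 12.4 or 17.3 μM for 48 h. Cells were pelleted, fixed in 75% ethanol at −20 °C overnight, and stained with PI/RNase for 15 min in the dark at ambient temperature. About 10 000 cells per well were analyzed by flow cytometry for DNA content.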

MDA-MB-231 [3] = experiment: Induction of apoptosis in human MDA-MB-231 cells assessed as viable cells at 12.4 uM incubated for 48 hrs by annexin V-FITC/PI based flow cytometric analysis (Rvb= 96.21%); type: functional; details: MDA-MB-231, 48 h, read-out: Activity
MDA-MB-231 [4] = experiment: Induction of cell cycle arrest in human MDA-MB-231 cells assessed as accumulation of cells at G0/G1 phase at 12.4 uM incubated for 48 hrs by PI/RNase staining based flow cytometric analysis (reference value: 50.4%); type: functional; how it was run: as §2
MDA-MB-231 [5] = experiment: Induction of cell cycle arrest in human MDA-MB-231 cells assessed as increase in accumulation of cells at G0/G1 phase incubated for 48 hrs by PI/RNase staining based flow cytometric analysis; type: functional
How it was run: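 Cells grown 24 h in DMEM/10% FBS at 37 °C, 5% CO2, then exposed 48 h to 8.6, 12.4 or 17.3 μM. Pelleted, fixed in 75% ethanol at −20 °C overnight, stained with PI-containing RNase 15 min in the dark at ambient temperature. About 10 000 cells per well analysed by flow cytometry. Triplicate, mean ± SD.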

[6] = Cytotoxicity against mouse RAW264.7 cells assessed as reduction in cell viability incubated for 24 hrs by MTT assay; type: cell-based; details: read-out: MNCC
How it was run: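 MTT viability assay: RAW 264.7 cells seeded at 2.5 × 10^4 cells/well, cultured 12 h, then given five concentrations from serial dilution (up to 6.2 or 9.2 μM; final DMSO <1%) for 24 h. Viability was calculated relative to untreated blank control; n = 3, mean ± SD.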

RAW264.7 [7] = experiment: Antiinflammatory activity in mouse RAW264.7 cells assessed as reduction in LPS-induced IL6 production at 0.8 to 3.1 uM preincubated with LPS for 24 hrs followed by compound addition and measured after 24 hrs by ELISA; type: functional, cell-based
How it was run: (§3)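 Murine RAW 264.7 macrophages, 1 × 10^5/well, 4 h settling, then LPS (1.0 μg/mL) for 24 h. Medium was swapped for test solutions (0.8–3.1 μM or 2.3–9.2 μM), or DXM 254.8 μM as positive control, for another 24 h. Secreted NO was measured by Griess assay; TNF-α and IL-6 by ELISA. Run in triplicate, mean ± SD.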

MDA-MB-231 [8] = experiment: Induction of apoptosis in human MDA-MB-231 cells assessed as increase in late apoptotic cells population incubated for 48 hrs by annexin V-FITC/PI based flow cytometric analysis; type: functional, cell-based
MDA-MB-231 [9] = experiment: Induction of cell cycle arrest in human MDA-MB-231 cells assessed as accumulation of cells at S phase at 8.6 uM incubated for 48 hrs by PI/RNase staining based flow cytometric analysis (reference value: 39.2%); type: functional; how it was run: as §2
RAW264.7 [10] = experiment: Antiinflammatory activity against LPS-activated mouse RAW264.7 cells assessed as reduction in IL6 mRNA expression at 3.1 uM preincubated with LPS for 24 hrs followed by compound addition and measured after 24 hrs by qRT-PCR analysis; type: functional, cell-based
How it was run: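 RAW 264.7 cells (DMEM, 10% FBS, 37 °C, 5% CO2) seeded at 1 × 10^5/well and held 4 h. LPS 1.0 μg/mL was added for 24 h, then medium was replaced with test agent (0.8, 1.6, 3.1 μM or 2.3, 4.6, 9.2 μM) for 24 h. TNF-α and IL-6 transcripts were quantified by real-time qPCR against GAPDH. Triplicates, mean ± SD.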

MDA-MB-231 [11] = experiment: Induction of cell cycle arrest in human MDA-MB-231 cells assessed as accumulation of cells at S phase at 12.4 uM incubated for 48 hrs by PI/RNase staining based flow cytometric analysis (reference value: 39.2%); type: functional; how it was run: as §2
RAW264.7 [12] = experiment: Antiinflammatory activity in mouse RAW264.7 cells assessed as inhibition of LPS-induced NO production at 0.8 to 3.1 uM measured after 24 hrs by griess reagent based assay; type: functional, cell-based; how it was run: as §3
LNCaP = experiment: Antiproliferative activity against human LNCAP cells assessed as cell viability at >30.9 uM incubated for 48 hrs by methylene blue assay relative to control; type: functional
How it was run: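 MDA-MB-231, MCF-7, HepG2 and LNCaP cells were grown in DMEM; HCT-116 and LO-2 in RPMI-1640; all with 10% FBS at 37 °C, 5% CO2. Cells seeded at 1.5 × 10^5 cells/mL and incubated overnight (~12 h), then exposed to 6.2–30.9 μM or 23.1–185.0 μM (final DMSO <0.1%) for 48 h. Read by methylene blue staining; viability = Abs treated/Abs untreated × 100%, triplicate.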

MDA-MB-231 [13] = experiment: Induction of apoptosis in human MDA-MB-231 cells assessed as viable cells at 8.6 uM incubated for 48 hrs by annexin V-FITC/PI based flow cytometric analysis (Rvb= 96.21%); type: functional; details: MDA-MB-231, 48 h, read-out: Activity
MDA-MB-231 [14] = experiment: Induction of cell cycle arrest in human MDA-MB-231 cells assessed as accumulation of cells at G0/G1 phase at 17.3 uM incubated for 48 hrs by PI/RNase staining based flow cytometric analysis (reference value: 50.4%); type: functional; how it was run: as §2
MDA-MB-231 [15] = experiment: Induction of apoptosis in human MDA-MB-231 cells assessed as late apoptotic cells at 12.4 uM incubated for 48 hrs by annexin V-FITC/PI based flow cytometric analysis (Rvb= 2.82%); type: functional
MDA-MB-231 [16] = experiment: Induction of cell cycle arrest in human MDA-MB-231 cells assessed as accumulation of cells at G2/M phase at 8.6 uM incubated for 48 hrs by PI/RNase staining based flow cytometric analysis (reference value: 10.4%); type: functional; how it was run: as §2
MDA-MB-231 [17] = experiment: Induction of apoptosis in human MDA-MB-231 cells assessed as necrotic cells at 8.6 uM incubated for 48 hrs by annexin V-FITC/PI based flow cytometric analysis (Rvb= 0.74%); type: functional
MDA-MB-231 [18] = experiment: Induction of mitochondrial membrane potential loss in human MDA-MB-231 cells assessed as cell population with intact mitochondrial membrane potential by measuring red fluorescence at 12.4 uM incubated for 48 hrs by JC1 staining based flow cytometric analysis (reference value: 92.04%); type: functional; how it was run: as §1

In the case of `CC(C)=CCc1c2c(c(O)c3c(=O)cc(-c4ccc(O)cc4)oc13)C=CC(C)(C)O2` [LAXIFOLIN], the Activity (MDA-MB-231 [1]) was 16.49%, the Activity (MDA-MB-231 [2]) was 11.6% and the viability at 12.4 µM (MDA-MB-231 [3]) was 85.3%. The Activity (MDA-MB-231 [4]) was 60.2%, the Activity (MDA-MB-231 [5]) was “Dose-dependent effect” and the MNTC at 24 h [6] was 3.1 µM. The Activity (RAW264.7 [7]) was “Active”, the Activity (MDA-MB-231 [8]) was “Dose-dependent effect” and the Activity (MDA-MB-231 [9]) was 29.5%. The Activity (RAW264.7 [10]) was “Active”, the Activity (MDA-MB-231 [11]) was 28.2% and the inhibition (RAW264.7 [12]) was “Active”. It also gave an Activity (LNCaP) of 20%, a viability at 8.6 µM (MDA-MB-231 [13]) of 88.3% and an Activity (MDA-MB-231 [14]) of 63.3%. It also gave an Activity (MDA-MB-231 [15]) of 12.89%, an Activity (MDA-MB-231 [16]) of 11% and an Activity (MDA-MB-231 [17]) of 1.04%. It also gave an Activity (MDA-MB-231 [18]) of 84.3%.
